According to article PMC6703927 (ACS chemical neuroscience, 2019):

Experiments:
DAT [1] = target: T1, DAT (Rattus norvegicus, UniProt P23977); assay: Synaptosomal dopamine uptake assay, striatal synaptosomes; type: biochemical
DAT W84L = details: cited from earlier work
hDAT Y156F = details: cited from earlier work
hNET = hNET (Homo sapiens, UniProt P23975); type: cell-based; details: hDAT vs hNET
Method in brief: (§1)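 MDCK cells stably expressing hDAT, hNET or hSERT were kept in DMEM with 10% FBS, pen/strep and blasticidin (5 μg/mL) at 37 °C, 5% CO2. Radiolabeled neurotransmitter uptake ([3H]-DA, [3H]serotonin) was measured against test compound dose. Results were normalized to percent of the highest response, and IC50 was fitted by nonlinear regression from three independent experiments.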

hSERT = hSERT (Homo sapiens, UniProt P31645); type: cell-based; details: hDAT vs SERT
Sequence of hSERT (P31645 whole entry): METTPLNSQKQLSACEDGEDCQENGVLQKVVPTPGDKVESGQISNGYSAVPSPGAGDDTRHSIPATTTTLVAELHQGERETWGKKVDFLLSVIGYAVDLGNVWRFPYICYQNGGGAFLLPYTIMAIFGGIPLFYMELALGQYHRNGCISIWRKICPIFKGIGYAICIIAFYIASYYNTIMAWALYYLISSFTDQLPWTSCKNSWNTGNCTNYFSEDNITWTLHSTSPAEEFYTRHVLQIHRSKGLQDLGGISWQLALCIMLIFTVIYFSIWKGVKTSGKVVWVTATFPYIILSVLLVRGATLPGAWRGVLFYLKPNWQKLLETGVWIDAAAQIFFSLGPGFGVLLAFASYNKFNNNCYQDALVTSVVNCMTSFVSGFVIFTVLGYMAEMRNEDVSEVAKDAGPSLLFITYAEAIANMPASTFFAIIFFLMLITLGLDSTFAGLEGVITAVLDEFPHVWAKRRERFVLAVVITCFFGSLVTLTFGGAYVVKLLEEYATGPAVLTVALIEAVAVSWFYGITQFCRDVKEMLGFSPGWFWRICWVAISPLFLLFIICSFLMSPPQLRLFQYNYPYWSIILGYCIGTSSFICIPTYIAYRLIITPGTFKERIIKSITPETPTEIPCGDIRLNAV
Method in brief: as §1

wild type DAT = assay: [3H]-DA uptake kinetic assay, transiently transfected COS-7 cells; type: cell-based, human; details: for Vmax of dopamine uptake: vehicle 71.5 ± 6.12
Method in brief: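 WT human DAT was transiently expressed in COS-7 cells (TransIT-LT1). [3H]-dopamine saturation uptake was run with vehicle, 1 μM or 5 μM test compound. Vmax and Km were obtained from a Michaelis-Menten nonlinear regression fit. Figure data and kinetic constants are averaged over four independent experiments.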

WT-DAT = WT-DAT (Homo sapiens, UniProt Q01959); assay: DA uptake inhibition assay, transfected COS-7 cells; type: cell-based; details: read-out: IC50 DA uptake inhibition; WT-DAT transfected COS-7 cells
Sequence of WT-DAT (Q01959 whole entry): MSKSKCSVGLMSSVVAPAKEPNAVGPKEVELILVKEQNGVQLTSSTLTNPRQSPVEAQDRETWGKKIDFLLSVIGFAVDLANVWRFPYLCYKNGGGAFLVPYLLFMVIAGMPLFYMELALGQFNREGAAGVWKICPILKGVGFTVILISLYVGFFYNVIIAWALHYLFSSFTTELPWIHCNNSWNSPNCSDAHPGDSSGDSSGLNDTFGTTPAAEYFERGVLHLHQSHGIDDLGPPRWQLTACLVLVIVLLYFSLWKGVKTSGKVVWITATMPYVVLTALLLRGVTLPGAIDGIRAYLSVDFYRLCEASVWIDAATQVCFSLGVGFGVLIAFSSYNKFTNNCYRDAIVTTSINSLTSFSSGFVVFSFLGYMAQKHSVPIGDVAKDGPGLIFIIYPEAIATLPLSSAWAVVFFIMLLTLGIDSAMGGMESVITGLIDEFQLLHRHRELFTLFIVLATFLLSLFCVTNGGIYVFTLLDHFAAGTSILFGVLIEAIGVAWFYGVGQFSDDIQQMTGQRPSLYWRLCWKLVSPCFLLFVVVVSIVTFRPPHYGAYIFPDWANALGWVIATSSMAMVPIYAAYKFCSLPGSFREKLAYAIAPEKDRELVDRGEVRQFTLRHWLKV

Y156F-DAT = Y156F-DAT (Homo sapiens, UniProt Q01959, Y156F); assay: DA uptake inhibition assay, transfected COS-7 cells; type: cell-based
Sequence of Y156F-DAT (Q01959 whole entry Y156F): as the sequence (Q01959 whole entry) above, with Y156F counted along it
Method in brief: (§2)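 COS-7 cells (DMEM, 10% FBS, pen/strep, 37 °C, 5% CO2) were transiently transfected with WT or mutant human DAT using TransIT-LT1. Dopamine uptake was measured across a dose-response of test compound. Responses were normalized, and IC50 was obtained by nonlinear regression. Means and SEM come from three independent experiments, with the mutant compared against WT-DAT.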

Y335A-DAT = Y335A-DAT (Homo sapiens, UniProt Q01959, Y335A); assay: as above; type: cell-based
Sequence of Y335A-DAT (Q01959 whole entry Y335A): as the sequence (Q01959 whole entry) above, with Y335A counted along it
Method in brief: as §2

DAT-XC/W84C [2] = target: T2, DAT-XC/W84C (Homo sapiens, UniProt Q01959, C306A/W84C); assay: DA uptake dose-response inhibition assay, transiently expressed DAT mutant; type: cell-based; details: W84C vs DAT-XC
T2 sequence (Q01959 1-620 W84C/C306A): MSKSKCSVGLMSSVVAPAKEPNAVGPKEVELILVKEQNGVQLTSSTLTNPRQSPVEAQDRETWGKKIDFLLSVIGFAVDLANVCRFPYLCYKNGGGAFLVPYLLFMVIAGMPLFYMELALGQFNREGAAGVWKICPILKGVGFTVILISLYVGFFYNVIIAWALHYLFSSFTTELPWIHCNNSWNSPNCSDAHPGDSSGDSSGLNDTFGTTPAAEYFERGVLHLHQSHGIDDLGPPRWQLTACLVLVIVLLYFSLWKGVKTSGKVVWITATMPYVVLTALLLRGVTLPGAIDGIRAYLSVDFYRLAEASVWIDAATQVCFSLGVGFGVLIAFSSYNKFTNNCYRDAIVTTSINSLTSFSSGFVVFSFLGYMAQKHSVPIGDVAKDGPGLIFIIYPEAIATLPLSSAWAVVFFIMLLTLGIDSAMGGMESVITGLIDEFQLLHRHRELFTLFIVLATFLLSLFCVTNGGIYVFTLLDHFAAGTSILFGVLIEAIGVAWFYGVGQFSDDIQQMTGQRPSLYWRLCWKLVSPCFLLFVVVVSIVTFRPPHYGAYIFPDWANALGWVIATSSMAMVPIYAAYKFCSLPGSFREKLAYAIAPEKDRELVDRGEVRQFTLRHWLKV
Method in brief: (§3)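 Mutants were made by site-directed mutagenesis. Single mutants used human WT DAT as background, and double cysteine mutants used C306A-DAT (DAT-XC). DA uptake dose-response gave IC50s from three or more independent experiments. Cysteine mutant IC50s were compared with DAT-XC, and D476 mutant IC50s with DAT-WT, by paired Student's t test.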

DAT mutant D385C = assay: as above; type: cell-based, human; details: D385C vs DAT-XC
Method in brief: as §3

DAT mutant D476N = assay: as above; type: cell-based, human; details: D476N vs DAT-WT
Method in brief: as §3

DAT-XC/W84C [3] = target: T2, DAT-XC/W84C; assay: SCAM MTSEA-biotin biotinylation, HEK-293 cells; type: cell-based
[4] = test system: DAT cysteine mutant D385C; assay: SCAM MTSEA-biotin biotinylation, HEK-293 cells; type: cell-based, human; details: 20 μM KM822 coincubation
Method in brief: (§4)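 SCAM used HEK-293 cells (Lipojet transfection) expressing N-terminally HA-tagged cysteine mutants on the C306A background. Cells were incubated with test compound (20 μM) before MTSEA-biotin labeling. Biotinylated DAT was pulled down on streptavidin beads and immunoblotted with anti-HA antibody. It was normalized to total DAT from unpurified lysates, then to the untreated band.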

[5] = test system: DAT cysteine mutant T473C; assay: SCAM MTSEA-biotin biotinylation, HEK-293 cells; type: cell-based, human; details: 20 μM KM822 coincubation
Method in brief: as §4

[6] = test system: DAT cysteine mutant R544C; assay: SCAM MTSEA-biotin biotinylation, HEK-293 cells; type: cell-based, human; details: 20 μM KM822 coincubation
Method in brief: as §4

DAT-XC/T316C [7] = assay: SCAM MTSEA-biotin biotinylation, HEK-293 cells; type: cell-based, human
Method in brief: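 HEK-293 cells (Lipojet transfection) expressed HA-tagged DAT-XC/T316C. […] Streptavidin-purified biotinylated DAT was immunoblotted with anti-HA, normalized to total DAT in unpurified lysate, then to the untreated band. Eight independent experiments were run.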

DAT-XC/A372C [8] = assay: SCAM MTSEA-biotin biotinylation, HEK-293 cells; type: cell-based, human
DAT [9] = target: T1, DAT; assay: Ex vivo slice fast scan cyclic voltammetry, Nucleus accumbens; details: 50 μM KM822, NAc slices
Method in brief: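 Rats were anesthetized with 2.5% isoflurane for 3 min and decapitated, and coronal NAc slices were cut into oxygenated ACSF (pH 7.4). After 30 min recovery at room temperature, slices were recorded at 32 °C by carbon-fiber microelectrode. Single pulses (400 μA, 4 ms, monophasic) were given every 3 min until baseline stabilized over three stimulations.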

DAT Y335A = details: cited from earlier work
DAT-XC/T316C [10] = details: DAT-XC/T316C in the presence of cocaine; cited from earlier work
DAT-XC/A372C [11] = details: DAT-XC/A372C treated with cocaine; cited from earlier work

T1 sequence (P23977 whole entry): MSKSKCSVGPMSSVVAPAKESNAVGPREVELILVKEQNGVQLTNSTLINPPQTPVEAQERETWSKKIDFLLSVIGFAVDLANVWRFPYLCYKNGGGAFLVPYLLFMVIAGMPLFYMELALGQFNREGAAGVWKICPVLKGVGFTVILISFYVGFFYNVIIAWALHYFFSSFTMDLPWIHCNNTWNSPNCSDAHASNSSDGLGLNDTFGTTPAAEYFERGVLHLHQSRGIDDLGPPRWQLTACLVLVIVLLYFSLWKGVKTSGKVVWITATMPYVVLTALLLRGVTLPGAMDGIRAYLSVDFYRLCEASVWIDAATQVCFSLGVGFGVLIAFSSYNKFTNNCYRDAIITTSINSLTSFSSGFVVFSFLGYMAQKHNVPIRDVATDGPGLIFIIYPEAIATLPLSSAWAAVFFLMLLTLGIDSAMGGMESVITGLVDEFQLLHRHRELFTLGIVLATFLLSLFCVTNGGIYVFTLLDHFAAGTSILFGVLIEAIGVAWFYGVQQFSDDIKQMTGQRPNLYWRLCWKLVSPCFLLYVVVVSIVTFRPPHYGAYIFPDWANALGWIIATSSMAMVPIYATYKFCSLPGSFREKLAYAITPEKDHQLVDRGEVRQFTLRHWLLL
Sequence of hNET (P23975 whole entry): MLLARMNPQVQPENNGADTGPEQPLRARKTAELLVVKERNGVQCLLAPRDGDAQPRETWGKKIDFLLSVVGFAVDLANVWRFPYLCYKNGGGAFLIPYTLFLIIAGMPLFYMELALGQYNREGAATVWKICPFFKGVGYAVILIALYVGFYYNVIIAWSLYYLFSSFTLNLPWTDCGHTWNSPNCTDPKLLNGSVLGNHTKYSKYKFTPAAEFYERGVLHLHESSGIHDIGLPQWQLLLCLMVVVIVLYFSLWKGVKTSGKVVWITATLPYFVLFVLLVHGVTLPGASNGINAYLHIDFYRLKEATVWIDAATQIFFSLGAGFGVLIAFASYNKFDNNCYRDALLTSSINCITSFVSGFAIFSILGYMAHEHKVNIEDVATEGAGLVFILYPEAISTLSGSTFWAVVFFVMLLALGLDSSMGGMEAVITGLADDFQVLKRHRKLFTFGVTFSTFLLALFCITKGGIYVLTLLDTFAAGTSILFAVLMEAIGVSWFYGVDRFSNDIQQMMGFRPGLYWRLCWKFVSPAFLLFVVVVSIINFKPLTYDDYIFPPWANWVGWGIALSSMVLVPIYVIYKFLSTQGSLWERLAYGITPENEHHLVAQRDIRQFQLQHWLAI

Question: What does the source list for `Fc1ccc(C(OCCN2CCN(CCCc3ccccc3)CC2)c2ccc(F)cc2)cc1` [GBR12909]?
Answer: total DA uptake in striatal synaptosomes (DAT [1]; 1 μM GBR12909): significantly blocked; change of apparent potency in W84 to leucine mutant (DAT W84L): decrease in apparent potency

Question: For `CCCCN1[C@@H]2CC[C@H]1CC(OC(c1ccc(F)cc1)c1ccc(F)cc1)C2` (some centres unmarked) [JHW-007], which “potency change by Y156F mutation” value (hDAT Y156F) is on record?
Answer: The value was “significantly reduced”.

Question: With `CCc1ccc2[nH]c3nc(SCCNS(=O)(=O)c4ccc(NC(C)=O)cc4)nnc3c2c1` [KM822] as the molecule, how does the “potency for hDAT transport inhibition higher than for hNET” value (hNET) read?
Answer: The value was 30 folds.

Question: What about the “potency for hDAT transport inhibition higher than for SERT” value (hSERT) of the same molecule?
Answer: The value was 50 folds.

Question: What about the “Vmax of dopamine uptake” value (wild type DAT; in the presence of 1 μM KM822) of the same molecule?
Answer: Its value is 65.8 ± 8.71 μmol/min/well.

Question: What about the “Vmax of dopamine uptake” value (wild type DAT; in the presence of 5 μM KM822) of the same molecule?
Answer: Its value is 57.9 ± 4.15 μmol/min/well.

Question: And the “manner of dopamine uptake inhibition” value (wild type DAT; uptake kinetics)?
Answer: Its value is “noncompetitive”.

Question: What about the IC50 (WT-DAT) of the same molecule?
Answer: The IC50 was 3.8 ± 0.88 µM.

Question: And the “potency in Y156F-DAT mutant as compared to WT-DAT” value (Y156F-DAT; COS-7 cells)?
Answer: Its value is “unchanged”.

Question: And the IC50 (Y156F-DAT; read-out: IC50 DA uptake inhibition, Y156F-DAT transfected COS-7 cells)?
Answer: Its IC50 is 3.3 ± 0.45 µM.

Question: What about the “potency reduction in Y335A mutant vs WT-DAT” value (Y335A-DAT; COS-7 cells) of the same molecule?
Answer: Its value is 3 fold.

Question: What about the IC50 (Y335A-DAT; read-out: IC50 DA uptake inhibition, Y335A-DAT transfected COS-7 cells) of the same molecule?
Answer: Its IC50 is 12.8 ± 1.4 µM.

Question: What about the “change of potency in mutant” value (DAT-XC/W84C [2]) of the same molecule?
Answer: The value was “increase in potency”.

Question: What about the “change of apparent potency in mutant” value (DAT mutant D385C) of the same molecule?
Answer: The value was “lowered”.

Question: And the “change of apparent potency in mutant” value (DAT mutant D476N)?
Answer: The value was “lowered”.

Question: What about the “effect on MTSEA-biotin biotinylation” value (DAT-XC/W84C [3]; 20 μM KM822 coincubation) of the same molecule?
Answer: Its value is “significantly decreased”.

Question: What about the “effect on MTSEA-biotin biotinylation” value [4] of the same molecule?
Answer: The value was “no effect”.

Question: And the “effect on MTSEA-biotin biotinylation” value [5]?
Answer: The value was “no effect”.

Question: And the “effect on MTSEA-biotin biotinylation” value [6]?
Answer: The value was “no effect”.

Question: And the “effect on MTSEA-biotin labeling” value (DAT-XC/T316C [7]; 20 μM KM822)?
Answer: The value was “increased”.

Question: What about the “effect on MTSEA-biotin labeling” value (DAT-XC/A372C [8]; 20 μM KM822) of the same molecule?
Answer: Its value is “no significant change”.

Question: And the “effect on stimulated DA release / cocaine-induced changes in DA release” value (DAT [9])?
Answer: Its value is “did not affect”.

Question: What about the “effect on cocaine-induced inhibition of DA uptake (app Km)” value (DAT [9]; cumulative cocaine, significant at 30 μM cocaine) of the same molecule?
Answer: The value was “significantly reduced”.

Question: Which “potency change by Y156F mutation” value (hDAT Y156F) does the source give for `NC(=O)C[S@+]([O-])C(c1ccccc1)c1ccccc1` [S-modafinil] here?
Answer: Its value is “significantly reduced”.

Question: Which “change of apparent potency in W84 to leucine mutant” value (DAT W84L) does the source give for `CN1[C@@H]2CC[C@H]1C[C@@H](OC(c1ccccc1)c1ccccc1)C2` [benztropine] here?
Answer: Its value is “decrease in apparent potency”.

Question: What does the source list for `COC(=O)[C@H]1[C@@H](OC(=O)c2ccccc2)C[C@@H]2CC[C@H]1N2C` [cocaine]?
Answer: effect on MTSEA-biotin labeling (DAT-XC/W84C [3]; 100 μM cocaine coincubation): not affected; effect on MTSEA-biotin labeling (DAT-XC/T316C [7]; 100 μM cocaine): increased labeling; effect on MTSEA-biotin labeling (DAT-XC/A372C [8]; 100 μM cocaine): no change in labeling; total DA uptake in striatal synaptosomes (DAT [1]; 100 μM cocaine): significantly blocked; change of apparent potency in W84 to leucine mutant (DAT W84L): increased apparent potency; binding affinity change by Y156F mutation (hDAT Y156F): unaffected; potency change by Y335A mutation (DAT Y335A): markedly impairs; labeling with a maleimide-based biotin molecule (DAT-XC/T316C [10]): increased labeling; labeling with a maleimide-based biotin molecule (DAT-XC/A372C [11]): no change in labeling
